Results on two substances are retold here after publication PMC8114962 (Advanced therapeutics, 2021).

Series [1] can be described thus: Solubility in aqueous solution. Format: physicochemical. To be noted: observation.
The target of series [2] is T1, recombinant dg-Bcan protein (Homo sapiens, UniProt Q96GW7).
T1 sequence (Q96GW7 23-911): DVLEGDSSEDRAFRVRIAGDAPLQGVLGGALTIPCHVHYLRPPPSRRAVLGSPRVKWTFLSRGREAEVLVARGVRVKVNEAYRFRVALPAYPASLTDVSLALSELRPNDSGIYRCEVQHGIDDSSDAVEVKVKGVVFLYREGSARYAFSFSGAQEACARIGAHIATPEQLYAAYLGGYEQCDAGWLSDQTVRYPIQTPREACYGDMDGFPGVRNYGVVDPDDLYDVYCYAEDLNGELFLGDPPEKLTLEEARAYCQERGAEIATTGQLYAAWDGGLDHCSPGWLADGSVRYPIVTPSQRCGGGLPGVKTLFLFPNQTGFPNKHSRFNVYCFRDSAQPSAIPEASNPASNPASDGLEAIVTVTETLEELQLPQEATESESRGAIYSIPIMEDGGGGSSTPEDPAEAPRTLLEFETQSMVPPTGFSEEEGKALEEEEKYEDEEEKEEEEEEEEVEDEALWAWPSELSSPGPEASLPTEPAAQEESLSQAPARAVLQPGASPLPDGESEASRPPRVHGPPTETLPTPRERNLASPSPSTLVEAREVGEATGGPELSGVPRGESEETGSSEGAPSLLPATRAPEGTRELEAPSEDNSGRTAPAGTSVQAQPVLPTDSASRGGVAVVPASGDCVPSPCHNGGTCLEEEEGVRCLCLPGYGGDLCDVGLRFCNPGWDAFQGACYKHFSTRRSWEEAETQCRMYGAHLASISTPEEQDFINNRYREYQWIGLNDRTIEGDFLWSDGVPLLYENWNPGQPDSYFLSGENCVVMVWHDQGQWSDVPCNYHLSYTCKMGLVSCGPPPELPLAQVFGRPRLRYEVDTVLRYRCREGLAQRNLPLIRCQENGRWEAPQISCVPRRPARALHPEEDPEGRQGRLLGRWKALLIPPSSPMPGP
Put plainly: Octet binding kinetics analysis, recombinant dg-Bcan. The conditions noted are these: Octet RED. An outline of the steps: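 Binding kinetics of test peptides measured by biolayer interferometry (Octet RED384) against recombinant human brevican, deglycosylated before use and held in PBS with 0.1 mM EDTA, pH 6.8. Fully glycosylated Bcan served as a comparison protein. The run used working buffer (0.9% NaCl irrigation, 0.05% Tween) with 1000 rpm agitation at 30°C. KD and Rmax came from a one-site specific binding non-linear regression fit.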
In general terms: In BLI a coated tip is dipped into the sample, and binding shifts an interference pattern.

On to BTP-2, for which the “solubility in aqueous solution” value in series [1] is “insoluble and precipitated in aqueous solution”.
For Scr-7, in series [2], the “dg-Bcan protein binding” value is listed as “did not exhibit dg-Bcan protein binding”.
